Experimental data reported in ChEMBL document CHEMBL5126600, “Discovery of the First-in-Class G9a/GLP Covalent Inhibitors” (J Med Chem, 2022).
Activity calls are given as the source filed them. The rule behind the calls is not given here.

Columns and labels:
[1] = biological target: Protein arginine N-methyltransferase 3 (Homo sapiens) (UniProt O60678); test: Inhibition of N-terminal His-tagged PRMT3 (2 to 531 residues)(unknown origin) expressed in Escherichia coli at 1 uM using 3H-SAM as a substrate relative to control
In short: (§1)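 Contracted 3H-SAM methyl-transfer scintillation proximity assay against a panel of methyltransferases; compound tested at 1 μM in duplicate; inhibition expressed as percent of control enzyme activity.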

[2] = biological target: Histone-lysine N-methyltransferase EZH2 (Homo sapiens) (UniProt Q15910); test: Inhibition of N-terminal His-tagged EZH2 (2 to 746 residues) (unknown origin) expressed in baculovirus expression system at 1 uM using 3H-SAM as a substrate relative to control; in short: as §1
[3] = biological target: Histone-lysine N-methyltransferase SUV39H2 (Homo sapiens) (UniProt Q9H5I1); test: Inhibition of N-terminal fusion protein with C-terminal His-tagged SUV39H2 (46 to 410 residues) (unknown origin) expressed in Escherichia coli at 1 uM using 3H-SAM as a substrate relative to control; in short: as §1
Chain of Histone-lysine N-methyltransferase SUV39H2 (Homo sapiens) (Q9H5I1 whole entry, the tested form may be a part): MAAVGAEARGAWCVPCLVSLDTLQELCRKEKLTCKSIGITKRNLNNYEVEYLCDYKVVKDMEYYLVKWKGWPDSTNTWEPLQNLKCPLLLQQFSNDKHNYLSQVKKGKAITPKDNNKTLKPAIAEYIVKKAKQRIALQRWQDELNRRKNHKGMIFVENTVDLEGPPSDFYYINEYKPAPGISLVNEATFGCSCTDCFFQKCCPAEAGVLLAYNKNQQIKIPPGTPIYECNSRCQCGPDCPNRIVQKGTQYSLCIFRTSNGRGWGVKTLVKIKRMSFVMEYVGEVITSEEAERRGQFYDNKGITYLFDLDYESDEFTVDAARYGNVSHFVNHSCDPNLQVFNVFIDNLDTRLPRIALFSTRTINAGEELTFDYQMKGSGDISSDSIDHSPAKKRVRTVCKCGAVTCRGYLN

[4] = biological target: T1, Histone-lysine N-methyltransferase EHMT1 (Homo sapiens, UniProt Q9H9B1); test: Inhibition of human GLP (982 to 1266 residues) using H3 peptide as substrate measured upto 45 mins in presence of SAM cofactor
T1 sequence (Q9H9B1 whole entry): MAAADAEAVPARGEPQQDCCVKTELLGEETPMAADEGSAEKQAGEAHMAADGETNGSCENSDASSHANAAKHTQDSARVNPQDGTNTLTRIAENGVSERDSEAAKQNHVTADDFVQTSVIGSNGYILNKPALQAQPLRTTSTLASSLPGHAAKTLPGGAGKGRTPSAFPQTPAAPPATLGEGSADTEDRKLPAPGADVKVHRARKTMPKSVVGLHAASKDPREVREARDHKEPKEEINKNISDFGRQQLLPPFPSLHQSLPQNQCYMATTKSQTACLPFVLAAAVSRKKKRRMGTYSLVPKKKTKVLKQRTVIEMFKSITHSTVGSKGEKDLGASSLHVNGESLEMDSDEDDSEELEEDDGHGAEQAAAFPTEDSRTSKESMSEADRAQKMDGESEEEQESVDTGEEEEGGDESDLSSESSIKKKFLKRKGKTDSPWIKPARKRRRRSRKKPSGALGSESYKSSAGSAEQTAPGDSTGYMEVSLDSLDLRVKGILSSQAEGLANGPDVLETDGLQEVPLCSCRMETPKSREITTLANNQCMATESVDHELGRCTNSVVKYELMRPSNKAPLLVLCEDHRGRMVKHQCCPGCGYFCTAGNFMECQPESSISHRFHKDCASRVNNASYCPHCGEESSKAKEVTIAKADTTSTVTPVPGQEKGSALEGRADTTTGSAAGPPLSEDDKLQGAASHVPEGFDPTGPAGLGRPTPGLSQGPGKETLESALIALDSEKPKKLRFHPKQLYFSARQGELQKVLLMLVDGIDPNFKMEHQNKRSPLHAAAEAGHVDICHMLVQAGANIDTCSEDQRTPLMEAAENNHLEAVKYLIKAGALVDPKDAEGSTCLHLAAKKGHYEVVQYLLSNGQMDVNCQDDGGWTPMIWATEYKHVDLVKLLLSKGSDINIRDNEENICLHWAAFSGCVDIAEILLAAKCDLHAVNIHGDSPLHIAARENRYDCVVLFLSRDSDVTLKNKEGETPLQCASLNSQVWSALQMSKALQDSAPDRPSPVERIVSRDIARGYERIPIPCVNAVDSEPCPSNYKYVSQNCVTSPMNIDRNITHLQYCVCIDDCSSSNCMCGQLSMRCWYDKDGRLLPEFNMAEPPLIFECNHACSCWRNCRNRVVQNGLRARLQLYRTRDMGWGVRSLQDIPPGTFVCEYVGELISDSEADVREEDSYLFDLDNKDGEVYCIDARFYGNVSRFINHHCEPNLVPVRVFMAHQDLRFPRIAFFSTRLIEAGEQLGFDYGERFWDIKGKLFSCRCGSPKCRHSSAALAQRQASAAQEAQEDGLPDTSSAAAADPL
In short: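 Contracted scintillation proximity assay following 3H-methyl transfer from SAM (1 μM) to H3 peptide (0.05 μM) by G9a or GLP (5 nM each), with preincubation times of 5, 15 or 45 min; four replicates.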

[5] = test system: MDA-MB-231; test: Cytotoxicity against human MDA-MB-231 cells after 3 days by CCK-8 assay; assay type: functional, cell-based; details: time 3.0 day
In short: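 MDA-MB-231 cells seeded at 1 × 10^4 per well in 96-well plates, exposed to compounds over a range of concentrations for 3 days.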

[6] = biological target: Histone-lysine N-methyltransferase NSD3 (Homo sapiens) (UniProt Q9BZ95); test: Inhibition of N-terminal GST tagged NSD3 (1021 to 1322 residues) (unknown origin) expressed in Escherichia coli at 1 uM using 3H-SAM as a substrate relative to control; in short: as §1
[7] = biological target: Histone-lysine N-methyltransferase NSD2 (Homo sapiens) (UniProt O96028); test: Inhibition of NSD2 (2 to 1365 residues) (unknown origin) at 1 uM expressed in baculovirus expression system using 3H-SAM as a substrate relative to control; in short: as §1
[8] = biological target: Histone-lysine N-methyltransferase EHMT1 (Homo sapiens) (UniProt Q9H9B1); test: Inhibition of human GLP (982 to 1266 residues) assessed as covalent modification by measuring GLP adduct formation by mass spectrometry; details: time <= 120.0 min, TDE = time-dependent effect
In short: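 Purified G9a or GLP catalytic domain (5 μM) in 50 mM Tris-HCl pH 7.5, 150 mM NaCl incubated with 50 μM compound or DMSO at room temperature (1 h, or 30 and 60 min in time course); intact mass by ESI LC/MS-TOF; adduct % = adduct/(protein + adduct) × 100.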

[9] = biological target: Protein arginine N-methyltransferase 8 (Homo sapiens) (UniProt Q9NR22); test: Inhibition of N/C-terminal His-tagged PRMT8 (61 to 394 residues) (unknown origin) expressed in Escherichia coli at 1 uM using 3H-SAM as a substrate relative to control; in short: as §1
Chain of Protein arginine N-methyltransferase 8 (Homo sapiens) (Q9NR22 2-394 limits assumed): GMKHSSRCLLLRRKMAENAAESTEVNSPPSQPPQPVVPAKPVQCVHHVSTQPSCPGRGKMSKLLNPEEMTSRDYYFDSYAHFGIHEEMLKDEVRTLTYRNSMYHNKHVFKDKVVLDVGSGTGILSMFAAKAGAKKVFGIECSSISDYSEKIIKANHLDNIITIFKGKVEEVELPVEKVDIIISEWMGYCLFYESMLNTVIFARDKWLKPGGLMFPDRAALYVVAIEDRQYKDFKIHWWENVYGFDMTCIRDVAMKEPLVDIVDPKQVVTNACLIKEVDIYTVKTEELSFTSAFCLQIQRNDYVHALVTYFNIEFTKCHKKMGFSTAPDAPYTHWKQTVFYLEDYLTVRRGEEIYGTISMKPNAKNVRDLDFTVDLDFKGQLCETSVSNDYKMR

[10] = test system: MDA-MB-231; test: Down regulation of H3K9 dimethylation in human MDA-MB-231 cells after 24 to 72 hrs by Western blot analysis; assay type: functional, cell-based; details: dose 0.2-5 µM, time lower […], time upper 72.0 hrs, DDE = dose-dependent effect
[11] = biological target: T1, Histone-lysine N-methyltransferase EHMT1; test: Binding affinity to human GLP (982 to 1266 residues) assessed as dissociation constant by isothermal titration calorimetry method
In short: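 ITC at 25 °C in 50 mM Tris-HCl pH 7.5, 150 mM NaCl, 1% DMSO; 500 μM compound in syringe titrated into 50 μM G9a or GLP catalytic domain in cell (initial 0.4 μL injection then 13 injections), stirring 750 rpm; run time about 50 min; single binding site fit; mean ± SD of two independent measurements.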

[12] = biological target: Histone-lysine N-methyltransferase 2A (Homo sapiens) (UniProt Q03164); test: Inhibition of N-terminal His-tagged MLL1 (3745 to 3969 residues) (unknown origin) expressed in Escherichia coli at 1 uM using 3H-SAM as a substrate relative to control; in short: as §1
Chain of Histone-lysine N-methyltransferase 2A (Homo sapiens) (Q03164 1-2718 limits assumed): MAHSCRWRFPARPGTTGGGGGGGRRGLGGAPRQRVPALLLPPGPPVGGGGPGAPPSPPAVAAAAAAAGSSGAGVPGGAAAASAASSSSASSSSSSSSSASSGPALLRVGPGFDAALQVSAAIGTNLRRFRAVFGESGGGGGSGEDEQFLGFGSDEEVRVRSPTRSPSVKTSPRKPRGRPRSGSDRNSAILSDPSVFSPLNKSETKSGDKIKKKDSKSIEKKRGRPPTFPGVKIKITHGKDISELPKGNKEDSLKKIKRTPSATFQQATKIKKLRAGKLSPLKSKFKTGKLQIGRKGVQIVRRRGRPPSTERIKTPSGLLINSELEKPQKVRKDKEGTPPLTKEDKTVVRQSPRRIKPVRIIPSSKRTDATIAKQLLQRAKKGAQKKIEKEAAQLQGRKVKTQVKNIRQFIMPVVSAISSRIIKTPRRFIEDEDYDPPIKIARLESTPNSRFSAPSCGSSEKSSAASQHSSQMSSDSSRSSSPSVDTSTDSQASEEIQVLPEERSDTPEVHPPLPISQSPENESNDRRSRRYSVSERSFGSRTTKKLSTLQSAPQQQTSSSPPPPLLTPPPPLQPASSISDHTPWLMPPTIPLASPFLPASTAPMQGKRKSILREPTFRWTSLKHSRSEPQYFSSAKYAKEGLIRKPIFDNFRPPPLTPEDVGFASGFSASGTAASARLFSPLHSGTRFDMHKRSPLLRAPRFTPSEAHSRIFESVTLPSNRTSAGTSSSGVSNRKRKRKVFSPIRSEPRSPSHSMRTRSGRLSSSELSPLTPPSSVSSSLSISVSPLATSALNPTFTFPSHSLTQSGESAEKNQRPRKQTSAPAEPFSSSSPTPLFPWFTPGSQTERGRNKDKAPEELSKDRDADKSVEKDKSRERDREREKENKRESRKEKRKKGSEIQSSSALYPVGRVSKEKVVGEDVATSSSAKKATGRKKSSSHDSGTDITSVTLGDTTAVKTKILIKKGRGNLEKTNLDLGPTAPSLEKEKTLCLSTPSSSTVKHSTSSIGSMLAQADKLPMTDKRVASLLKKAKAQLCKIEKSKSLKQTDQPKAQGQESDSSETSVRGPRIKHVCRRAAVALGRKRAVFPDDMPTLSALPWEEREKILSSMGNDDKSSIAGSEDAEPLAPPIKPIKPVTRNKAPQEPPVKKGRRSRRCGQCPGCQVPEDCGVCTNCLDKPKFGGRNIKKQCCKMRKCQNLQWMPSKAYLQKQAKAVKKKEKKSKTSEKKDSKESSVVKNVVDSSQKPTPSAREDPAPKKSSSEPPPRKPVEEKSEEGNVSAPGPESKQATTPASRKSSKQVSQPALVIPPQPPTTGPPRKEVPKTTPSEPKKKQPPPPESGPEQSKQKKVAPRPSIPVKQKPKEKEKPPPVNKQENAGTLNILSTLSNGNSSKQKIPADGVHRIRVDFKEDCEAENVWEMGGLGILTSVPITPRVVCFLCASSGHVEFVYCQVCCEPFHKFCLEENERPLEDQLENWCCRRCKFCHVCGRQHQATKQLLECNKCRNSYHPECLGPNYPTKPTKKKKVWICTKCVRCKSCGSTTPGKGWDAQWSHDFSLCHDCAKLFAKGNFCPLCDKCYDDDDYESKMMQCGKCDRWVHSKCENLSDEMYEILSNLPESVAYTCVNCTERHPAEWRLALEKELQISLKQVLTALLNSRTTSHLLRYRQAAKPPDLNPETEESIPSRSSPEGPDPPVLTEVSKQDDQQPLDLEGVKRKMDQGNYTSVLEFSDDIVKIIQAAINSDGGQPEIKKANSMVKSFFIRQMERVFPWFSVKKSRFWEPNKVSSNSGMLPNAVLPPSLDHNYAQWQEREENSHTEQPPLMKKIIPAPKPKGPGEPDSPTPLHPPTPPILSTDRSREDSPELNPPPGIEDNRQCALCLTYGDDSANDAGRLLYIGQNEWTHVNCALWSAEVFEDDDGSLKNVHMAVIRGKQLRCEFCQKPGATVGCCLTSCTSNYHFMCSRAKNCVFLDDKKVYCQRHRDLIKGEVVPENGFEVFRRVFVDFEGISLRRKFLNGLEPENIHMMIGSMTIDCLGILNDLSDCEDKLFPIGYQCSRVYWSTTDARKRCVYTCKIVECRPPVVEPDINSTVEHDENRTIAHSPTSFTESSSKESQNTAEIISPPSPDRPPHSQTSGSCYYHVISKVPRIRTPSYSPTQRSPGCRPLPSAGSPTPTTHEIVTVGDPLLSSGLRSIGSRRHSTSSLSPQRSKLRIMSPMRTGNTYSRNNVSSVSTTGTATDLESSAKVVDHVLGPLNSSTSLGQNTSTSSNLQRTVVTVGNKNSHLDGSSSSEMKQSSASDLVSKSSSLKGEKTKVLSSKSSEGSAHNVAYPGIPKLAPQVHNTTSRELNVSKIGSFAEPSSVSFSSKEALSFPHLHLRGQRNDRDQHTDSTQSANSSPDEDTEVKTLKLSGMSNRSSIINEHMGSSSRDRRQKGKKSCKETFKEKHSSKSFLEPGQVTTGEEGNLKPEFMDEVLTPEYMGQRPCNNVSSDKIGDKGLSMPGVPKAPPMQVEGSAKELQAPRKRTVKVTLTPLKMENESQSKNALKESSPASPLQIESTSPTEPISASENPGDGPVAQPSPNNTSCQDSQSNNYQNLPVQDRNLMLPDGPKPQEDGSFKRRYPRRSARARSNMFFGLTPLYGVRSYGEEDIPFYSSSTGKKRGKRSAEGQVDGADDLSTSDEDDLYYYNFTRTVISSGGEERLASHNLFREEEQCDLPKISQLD
Chain of Histone-lysine N-methyltransferase 2A (Homo sapiens) (Q03164 2719-3969 limits assumed): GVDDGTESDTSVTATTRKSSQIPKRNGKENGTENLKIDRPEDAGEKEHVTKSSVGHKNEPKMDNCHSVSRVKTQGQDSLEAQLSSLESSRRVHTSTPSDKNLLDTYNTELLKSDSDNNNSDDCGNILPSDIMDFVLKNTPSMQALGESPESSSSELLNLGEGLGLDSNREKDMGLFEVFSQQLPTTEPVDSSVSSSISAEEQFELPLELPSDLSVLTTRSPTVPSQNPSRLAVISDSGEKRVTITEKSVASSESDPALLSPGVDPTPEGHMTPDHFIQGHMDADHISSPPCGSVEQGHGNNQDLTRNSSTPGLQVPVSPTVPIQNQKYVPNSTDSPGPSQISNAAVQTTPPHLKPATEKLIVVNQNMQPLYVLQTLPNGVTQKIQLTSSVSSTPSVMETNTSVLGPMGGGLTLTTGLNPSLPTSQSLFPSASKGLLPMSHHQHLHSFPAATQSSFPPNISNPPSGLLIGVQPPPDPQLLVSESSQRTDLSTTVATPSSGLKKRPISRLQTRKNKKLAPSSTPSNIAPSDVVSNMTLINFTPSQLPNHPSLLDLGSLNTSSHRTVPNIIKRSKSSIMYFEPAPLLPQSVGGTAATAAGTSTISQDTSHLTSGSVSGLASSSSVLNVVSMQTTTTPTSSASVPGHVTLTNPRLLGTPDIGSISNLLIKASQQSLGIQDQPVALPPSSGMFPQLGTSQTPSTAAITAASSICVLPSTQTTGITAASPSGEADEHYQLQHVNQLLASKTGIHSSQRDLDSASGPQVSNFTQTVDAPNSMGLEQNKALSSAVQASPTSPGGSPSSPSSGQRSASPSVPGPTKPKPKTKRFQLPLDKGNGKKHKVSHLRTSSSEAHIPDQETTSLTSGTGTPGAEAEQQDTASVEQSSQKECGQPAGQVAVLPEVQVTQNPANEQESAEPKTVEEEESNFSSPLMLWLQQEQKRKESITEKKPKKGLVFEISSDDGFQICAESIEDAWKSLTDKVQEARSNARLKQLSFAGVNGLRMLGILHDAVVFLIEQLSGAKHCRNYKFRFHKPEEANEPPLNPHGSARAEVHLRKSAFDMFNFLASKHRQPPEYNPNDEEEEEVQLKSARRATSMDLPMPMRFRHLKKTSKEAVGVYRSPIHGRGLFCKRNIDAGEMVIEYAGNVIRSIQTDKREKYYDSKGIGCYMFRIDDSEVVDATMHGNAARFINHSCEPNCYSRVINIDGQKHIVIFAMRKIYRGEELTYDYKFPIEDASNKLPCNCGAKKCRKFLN

inhibition [1]: < 50%
inhibition [2]: < 50%
inhibition [3]: < 50%
IC50 [4]: 140 nM
inhibition [6]: < 50%
inhibition [7]: < 50%
inhibition [8]: Tde
inhibition [9]: < 50%
Kd [11]: 46 nM
inhibition [12]: < 50%
SMILES: C=CC(=O)Nc1cc(NC2CCN(C(C)C)CC2)c2cc(OC)c(OCCCN3CCCC3)cc2n1
Activity [5]: Active
Activity [10]: Dde
